Common to all, as to format: functional
Assay [1] relates to Escherichia coli. Description: Antibacterial activity against Escherichia coli at 100 mM after 16 to 24 hrs by disk diffusion assay. To be noted: for zone of inhibition at 100000 µM: read-out: DIZ. A digest of the protocol: (§1)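 Bacteria grown in Lysogeny broth (LB), spread on LB or lactose peptone (LP) agar, and plates dried 10 min. 6 mm filter-paper disks placed, five per plate, at least 3 cm apart. Each disk loaded with a 100 mM solution of compound. Incubation 16–24 h at 37 °C. Zone of clearance around each disk inspected and photographed.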

Assay [2] deals with Bacillus subtilis. The experiment in a line: Antibacterial activity against Bacillus subtilis at 100 mM after 16 to 24 hrs by disk diffusion assay. To be noted: for zone of inhibition at 100000 µM: read-out: DIZ. A digest of the protocol: as §1
In general terms: A growth-free zone around the sample is the usual read-out of agar diffusion tests.

Assay [3] deals with Escherichia coli. The experiment in a line: Antibacterial activity against Escherichia coli at 50 mM after 16 to 24 hrs by disk diffusion assay. To be noted: read-out: DIZ. A digest of the protocol: (§2)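 Positive-control disks loaded with 50 mM ampicillin solution. Bacteria grown in LB and spread on LB or LP agar, with plates dried 10 min before disks were placed. Disks were 6 mm filter paper, five per plate spaced at least 3 cm apart. Plates held at 37 °C for 16–24 h, then the clearance zone was checked and photographed.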

Assay [4] concerns Bacillus subtilis. The experiment in a line: Antibacterial activity against Bacillus subtilis at 50 mM after 16 to 24 hrs by disk diffusion assay. The settings on record: read-out: DIZ. A digest of the protocol: as §2

In ChEMBL document CHEMBL3769370, “Synthesis and SAR of 4-methyl-5-pentylbenzene-1,3-diol (MPBD), produced by Dictyostelium discoideum” (2016) one finds zone of inhibition and Activity data, which are given here for six compounds.

Active and inactive are the calls of the source. The calls are words filed in the database; no cut-off is given here.

For the compound `CCCCCc1cc(O)cc(O)c1CCC`, the zone of inhibition at 100000 µM in the assay on Escherichia coli [1] and in the assay on Bacillus subtilis [2] was 4 mm throughout.

As for `CC1(C)S[C@@H]2[C@H](NC(=O)[C@H](N)c3ccccc3)C(=O)N2[C@H]1C(=O)O` [AMPICILLIN], the zone of inhibition at 50000 µM with Escherichia coli [3] and in the assay on Bacillus subtilis [4] was 7 mm in each case.

On to `CCCCCc1cc(O)ccc1C`, for which the zone of inhibition at 100000 µM with Escherichia coli [1] and with Bacillus subtilis [2] was 1 mm in each case.

As to `CCCCCc1cc(O)cc(O)c1C`, the zone of inhibition at 100000 µM in the assay on Escherichia coli [1] came out at 5 mm; in the assay on Bacillus subtilis [2], 1 mm.

Turning to `CCCCCc1cc(OC)cc(OC)c1C`, the result with Escherichia coli [1] and in the assay with Bacillus subtilis [2] was inactive.

Consider `CCCCCc1cc(O)cc(O)c1CC`, for which the zone of inhibition at 100000 µM in the assay with Escherichia coli [1] is 4 mm; with Bacillus subtilis [2] it was 1 mm.
